Measurements reported in article PMC5488126 (CPT: Pharmacometrics & Systems Pharmacology, 2017).

Experiments:
platelet counts [1] = settings: human, BM dysfunction simulations
How it was run: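 The Friberg platelet model was extended with a capacity term fr on the proliferating compartment. fr rose linearly from a baseline fraction of 0.65 (initial Circ0 61.2 ×10⁹/L) over recovery durations of 1 h and 10, 30, 100, 300 and 1,000 days. Runs used slope 0 (recovery only) or 0.45 with 300 mg q.d. for 98 days. Schedules compared over 300-day recovery were 300 mg q.d. continuous, b.i.d. 3 on 4 off, and q.d. 7 on 7 off. fr was also varied from 0.25 to 1.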

[2] = Rat PK model of AZD5153 plasma concentrations; format: in vivo, Han Wistar rat; settings: oral, population typical estimate (RSE), estimated from observed data
How it was run: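 Female Han Wistar rats, 9–10 weeks old, were dosed orally in 0.5% hydroxymethylcellulose with 0.1% Tween80. Plasma was taken 2 h postdose on days 1, 4 and 7 and measured by LC-MS/MS. Data were fitted to a one-compartment model with first-order absorption, with ka and clearance fixed from a separate toxicology study and volume estimated. Fitting used FOCE-ELS and included between-subject variability.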

circulating platelets = assay: Rat platelet count study fitted to myelosuppression model; format: in vivo, Han Wistar rat; settings: for platelet changes in rat: oral
platelet counts [3] = assay: Simulation of human platelet counts with healthy BM; settings: healthy simulations, converted from rat slope using fu
[4] = cited from earlier work

| Recovery +drug induced myelosuppression: slopeAZD5153 (platelet counts [1]) | V [2] | platelet changes in rat (circulating platelets; 0.1 mg/kg q.d.) | platelet changes in rat (circulating platelets; 1 mg/kg q.d.) | platelet changes in rat (circulating platelets; 1.5 mg/kg b.i.d. (3 on 4 off)) | slopeAZD5153 (circulating platelets; rat platelet PD model, total concentrations, population typical estimate (RSE)) | slopeAZD5153 (platelet counts [3]) | Structure (SMILES) | frequency of severe TCP by pretreatment baseline ([4]; OTX015 phase 1 trial) | dose-limiting toxicity in patients ([4]; phase I, nonleukemia hematological malignancies) |
| --- | --- | --- | --- | --- | --- | --- | --- | --- | --- |
| 0.45 1/(μmol/L) | 0.39 (16) L/kg | negligible platelet changes | clear effects | clear effects | 0.09 (14) 1/(μmol/L) | 0.45 1/(μmol/L) | COc1nnc2ccc(N3CCC(c4ccc(OCCN5CCN(C)C(=O)[C@H]5C)cc4)CC3)nn12 [AZD5153, (3R)‐4‐[2‐[4‐[1‐(3‐methoxy‐[1,2,4]triazolo[4,3‐b]pyridazin‐6‐yl)‐4‐piperidyl]phenoxy]ethyl]‐1,3‐dimethyl‐piperazin‐2‐one] |  |  |
|  |  |  |  |  |  |  | Cc1sc2c(c1C)C(c1ccc(Cl)cc1)=N[C@@H](CC(=O)Nc1ccc(O)cc1)c1nnc(C)n1-2 [OTX015] | severe TCP was more frequent in patients with low platelet counts at pretreatment baseline | thrombocytopenia (TCP) as a dose‐limiting toxicity (DLT) |
